MEKK2wt PB1 HTS – raises or lowers MEK5 binding to wildtype human MEKK2 PB1 domain; Q9Y2U5; bead flow cytometry, Alexa488-MEK5 binding to MEKK2 WT; actives lie on both sides; binding response (% of control), % at 10 µM; 290,000 tested, 1.1% active; AID 1531; in the data active means binding response below about 67% or above about 130%
Efflux pump inh – blocks antifungal efflux pumps in multiplex yeast assay; S. cerevisiae Candida pump triplex, Nile Red efflux; inhibition, % at 10 µM; 330,000 tested, 0.44% active; AID 485275;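 active means plate passing quality check with inhibition over a set limit, or well fluorescence over plate mean plus 4 SD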;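 further: Nile Red retained in pooled yeast measured as flow cytometry median fluorescence; 0% = buffer negative control and 100% = Enniatin B positive control; higher means more Nile Red kept so more efflux inhibition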
MEKK2mut PB1 HTS – signal of MEK5 binding to mutant human MEKK2 PB1 domain; percent response, % at 10 µM; bead flow cytometry, Alexa488-MEK5 binding to MEKK2 mutant; AID 1530; 290,000 tested, 0.35% active; in the data active means percent response above about 24%, passing the limit was not always enough
ABCG2 block – inhibitors of human ABCG2 transporter, ABCB1 counter-screen | Q9UNQ0 | IgMXP3 cells, JC-1 efflux, flow cytometry | inhibition, % at 6.6 µM | 190,000 tested, 0.1% active | AID 1325;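 active means inhibition above 80%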;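 further: 0% = DMSO and 100% = nicardipine control wells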
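Test system: IgMXP3 cells (ABCG2) mixed with DDAO far-red-labelled CCRF-Adr cells (ABCB1). Reagent: JC-1 transporter substrate. Compound dosing: single test compound dose, 6.6 µM final. Times: 10 min compound exposure, 25 °C. Detection: flow cytometry of retained JC-1 fluorescence. Read-out basis: efflux inhibition in percent versus controls. Controls: nicardipine and DMSO wells.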
MEKK3 PB1 HTS – raises or lowers MEK5 binding to the human MEKK3 PB1 domain | bead-based flow cytometry, Alexa488-MEK5 binding to MEKK3; actives lie on both sides; 0 = blocked by unlabeled MEK5, 100 = vehicle | binding response (% of control), % at 10 µM | 290,000 tested, 1.4% active;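 active means binding response more than 3 SD above or below the average of its plate-row segment, actives on both sides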;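 further: Alexa488 bead fluorescence after subtracting the streptavidin-only scavenger bead signal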
ABCB1 block – human ABCB1 inhibition, ABCG2 as counter-screen; 190,000 tested, 0.067% active; CCRF-Adr cells, JC-1 efflux, flow cytometry; P08183; AID 1326; inhibition, % at 6.6 µM; in the data active means inhibition above about 40%;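 further: 0% = vehicle and 100% = reference inhibitor; higher value means more JC-1 retained so stronger ABCB1 efflux block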
Target sequence (P08183 whole entry, looked up): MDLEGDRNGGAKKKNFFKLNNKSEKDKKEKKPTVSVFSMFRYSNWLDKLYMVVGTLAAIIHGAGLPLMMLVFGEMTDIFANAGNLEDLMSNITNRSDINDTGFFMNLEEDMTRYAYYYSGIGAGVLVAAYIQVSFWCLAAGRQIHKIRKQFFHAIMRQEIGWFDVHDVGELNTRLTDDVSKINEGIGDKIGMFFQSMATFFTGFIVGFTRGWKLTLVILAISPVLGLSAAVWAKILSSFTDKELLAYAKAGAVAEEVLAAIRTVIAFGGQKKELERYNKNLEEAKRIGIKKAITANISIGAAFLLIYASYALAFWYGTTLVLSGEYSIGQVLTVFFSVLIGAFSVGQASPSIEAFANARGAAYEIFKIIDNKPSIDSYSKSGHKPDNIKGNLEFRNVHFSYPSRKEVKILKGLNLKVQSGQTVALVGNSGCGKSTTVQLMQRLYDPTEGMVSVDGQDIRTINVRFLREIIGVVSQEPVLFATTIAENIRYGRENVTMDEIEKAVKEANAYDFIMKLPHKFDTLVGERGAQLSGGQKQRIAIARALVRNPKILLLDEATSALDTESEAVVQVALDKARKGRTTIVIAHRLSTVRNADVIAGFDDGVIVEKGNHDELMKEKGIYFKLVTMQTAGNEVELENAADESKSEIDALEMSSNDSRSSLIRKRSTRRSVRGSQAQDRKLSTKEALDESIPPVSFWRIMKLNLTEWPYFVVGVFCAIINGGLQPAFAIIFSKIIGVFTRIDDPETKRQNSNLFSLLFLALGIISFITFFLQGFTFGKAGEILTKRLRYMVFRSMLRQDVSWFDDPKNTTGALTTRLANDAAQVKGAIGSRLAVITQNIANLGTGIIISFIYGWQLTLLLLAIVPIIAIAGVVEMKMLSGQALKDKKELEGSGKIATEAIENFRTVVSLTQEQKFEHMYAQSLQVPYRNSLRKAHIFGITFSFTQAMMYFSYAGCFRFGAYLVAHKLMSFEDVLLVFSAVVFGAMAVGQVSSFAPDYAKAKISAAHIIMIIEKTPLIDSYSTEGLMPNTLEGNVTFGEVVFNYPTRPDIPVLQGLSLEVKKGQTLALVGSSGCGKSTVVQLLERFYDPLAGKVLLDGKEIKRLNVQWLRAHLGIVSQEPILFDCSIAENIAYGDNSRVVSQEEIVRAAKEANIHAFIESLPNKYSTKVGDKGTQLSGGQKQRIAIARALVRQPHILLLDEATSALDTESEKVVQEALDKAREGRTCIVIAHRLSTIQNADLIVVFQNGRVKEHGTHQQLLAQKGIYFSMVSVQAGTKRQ
Yeast cmpd fluor – compound fluorescence in yeast efflux pump counter-screen. 1,700 tested, 4% active. AID 588517. fluorescence ratio to DMSO, % at 10 µM. S. cerevisiae AD/pABC3, flow cytometry. shares compounds with Efflux pump inh;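 active means fluorescence ratio to DMSO above its plate's cutoff, the plate mean ratio plus 5 SD, cut at about 210% in these data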;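 further: unstained yeast with no Nile Red so the signal is compound autofluorescence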
Mdr1 pump inh – inhibitors of Candida albicans Mdr1 efflux pump; shares compounds with Efflux pump inh; S. cerevisiae AD/CaMDR1, Nile Red efflux, flow cytometry; inhibition, % at 10 µM; 1,700 tested, 1% active; in the data active means inhibition above about 26%;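 further: 0% = DMSO vehicle and 100% = reference inhibitor; higher means more Nile Red retained so more efflux inhibition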
Cdr2 pump inh – inhibitors of Candida albicans Cdr2 efflux pump | shares compounds with Efflux pump inh | S. cerevisiae AD/CaCDR2, Nile Red retention, flow cytometry | Nile Red retention ratio vs DMSO, % at 10 µM | 1,700 tested, 4% active | AID 588520; in the data active means Nile Red retention ratio vs DMSO above about 190%;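 further: higher ratio means more blocking of Cdr2 efflux of the dye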
Cdr1 pump inh – Candida Cdr1 efflux pump inhibition | shares compounds with Efflux pump inh | S. cerevisiae AD/CaCDR1, Nile Red efflux, flow cytometry | inhibition, % at 10 µM | 1,700 tested, 1% active | AID 588522;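 active means inhibition above the screen-wide mean plus twice its standard deviation, cut at about 32% in these data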
The depositor's hits bear a star. An excerpt weighted towards active compounds, which were near 2.5% of everything screened.

`COc1ccc(CC(=O)O/N=C(\N)Cc2ccc(OC)cc2)cc1` gave MEKK2wt PB1 HTS 97, Efflux pump inh 0, MEKK2mut PB1 HTS -1, ABCG2 block 3, MEKK3 PB1 HTS 96 and ABCB1 block 0.
Screening CC(C)CCNC(=O)c1onc(CSc2ccccn2)c1C(=O)NCCC(C)C returned MEKK2wt PB1 HTS 108, Efflux pump inh 0.6*, MEKK2mut PB1 HTS 4, MEKK3 PB1 HTS 112, Yeast cmpd fluor 104, Mdr1 pump inh 0, Cdr2 pump inh 102 and Cdr1 pump inh 0.
Screening COCC(=O)N1CCC(n2nccc2NC(=O)c2ccccc2OC)CC1 returned MEKK2wt PB1 HTS 105, Efflux pump inh 0, MEKK2mut PB1 HTS 5 and MEKK3 PB1 HTS 101.
Cc1[nH]c2ccccc2c1C(=O)C(C)OC(=O)c1ccc([N+](=O)[O-])o1 (centres undefined) was read as MEKK2wt PB1 HTS 99, Efflux pump inh 0.4*, MEKK2mut PB1 HTS 4, ABCG2 block 4, MEKK3 PB1 HTS 101, ABCB1 block 2, Yeast cmpd fluor 88, Mdr1 pump inh 0, Cdr2 pump inh 104 and Cdr1 pump inh 0.
O=C(c1cn(-c2ccccc2)nc1-c1cccs1)N1CCN(c2ccccc2)CC1 was read as MEKK2wt PB1 HTS 86, Efflux pump inh 0, MEKK2mut PB1 HTS -12, ABCG2 block 20, MEKK3 PB1 HTS 92 and ABCB1 block 1.
COCCN(C(=O)C1CCCO1)c1c(N)n(CC(C)C)c(=O)[nH]c1=O (centres undefined) was read as Efflux pump inh 0.
For COc1ccc(/C=C/C(=O)Nc2cc(=O)n(C)c(=O)n2C)cc1 the results were MEKK2wt PB1 HTS 99, Efflux pump inh 15*, MEKK2mut PB1 HTS -2, ABCG2 block 18, MEKK3 PB1 HTS 99, ABCB1 block 0, Yeast cmpd fluor 97, Mdr1 pump inh 0, Cdr2 pump inh 88 and Cdr1 pump inh 0.
`COc1ccc(-c2nc3ccccc3c(=O)n2CCOc2ccccc2C)cc1` gave MEKK2wt PB1 HTS 101, Efflux pump inh 0.8*, MEKK2mut PB1 HTS 2, ABCG2 block -2, MEKK3 PB1 HTS 97, ABCB1 block 0, Yeast cmpd fluor 104, Mdr1 pump inh 0, Cdr2 pump inh 110 and Cdr1 pump inh 0.
For C=CCNC(=O)C(=O)N/N=C/c1ccco1 the results were MEKK2wt PB1 HTS 90, Efflux pump inh 23*, MEKK2mut PB1 HTS 4, ABCG2 block 0, MEKK3 PB1 HTS 88, ABCB1 block 0, Yeast cmpd fluor 98, Mdr1 pump inh 0, Cdr2 pump inh 91 and Cdr1 pump inh 0.
Cc1ccc(N/N=C(\C#N)C(=N)N2CCOCC2)cc1 was read as MEKK2wt PB1 HTS 108, Efflux pump inh 0, MEKK2mut PB1 HTS -1, ABCG2 block 34, MEKK3 PB1 HTS 104 and ABCB1 block 1.
COc1cccc(NC(=S)N2CCN(c3ccccn3)CC2)c1 was read as MEKK2wt PB1 HTS 100, Efflux pump inh 16*, MEKK2mut PB1 HTS -1, ABCG2 block -1, MEKK3 PB1 HTS 99, ABCB1 block 0, Yeast cmpd fluor 100, Mdr1 pump inh 0, Cdr2 pump inh 107 and Cdr1 pump inh 0.
CCOC(=O)c1ccc(-c2cc(C)no2)[nH]1 was read as MEKK2wt PB1 HTS 101, Efflux pump inh 6.5*, MEKK2mut PB1 HTS -1, ABCG2 block 7, MEKK3 PB1 HTS 101, ABCB1 block 0, Yeast cmpd fluor 106, Mdr1 pump inh 0, Cdr2 pump inh 107 and Cdr1 pump inh 0.
Screening CCCCCC(=O)N/N=C(\C)c1ccc(Cl)cc1 returned MEKK2wt PB1 HTS 100, Efflux pump inh 9.8*, MEKK2mut PB1 HTS 4, ABCG2 block 2, MEKK3 PB1 HTS 97, ABCB1 block 0, Yeast cmpd fluor 111, Mdr1 pump inh 0, Cdr2 pump inh 97 and Cdr1 pump inh 0.
Screening Nc1c(-c2ccccc2)cnc2ncnn12 returned MEKK2wt PB1 HTS 102, Efflux pump inh 1.7*, MEKK2mut PB1 HTS 4, ABCG2 block 2, MEKK3 PB1 HTS 103, ABCB1 block 0, Yeast cmpd fluor 97, Mdr1 pump inh 0, Cdr2 pump inh 91 and Cdr1 pump inh 0.
For O=C(O)CSc1cc(NS(=O)(=O)c2ccc(Br)cc2)c2ccccc2c1O the results were MEKK2wt PB1 HTS 104, Efflux pump inh 0, MEKK2mut PB1 HTS 6 and MEKK3 PB1 HTS 105.
`Fc1ccc(-n2nnnc2-c2cnc(-c3cccs3)nc2C(F)(F)F)cc1` gave MEKK2wt PB1 HTS 97, Efflux pump inh 0, MEKK2mut PB1 HTS 0, ABCG2 block 15, MEKK3 PB1 HTS 107 and ABCB1 block 2.
Screening O=C(CN1CCCc2ccccc21)N/N=C/c1ccc(O)cc1O returned MEKK2wt PB1 HTS 96, Efflux pump inh 0, MEKK2mut PB1 HTS 7, ABCG2 block 0, MEKK3 PB1 HTS 98 and ABCB1 block 0.
O=C(NCCCN1CCCCC1)c1ccc2c(c1)NC(=O)c1ccccc1S2 was read as MEKK2wt PB1 HTS 105, Efflux pump inh 0, MEKK2mut PB1 HTS 5 and MEKK3 PB1 HTS 96.
For COc1ccccc1NS(=O)(=O)c1cc(NC(=O)c2[nH]c(C)c(C(C)=O)c2C)ccc1N1CCOCC1 the results were MEKK2wt PB1 HTS 103, Efflux pump inh 0, MEKK2mut PB1 HTS 0 and MEKK3 PB1 HTS 101.
Screening Cc1ccc(C(=O)COc2ccccc2-c2ccccc2)cc1C returned MEKK2wt PB1 HTS 109, Efflux pump inh 13*, MEKK2mut PB1 HTS -2, ABCG2 block 12, MEKK3 PB1 HTS 96, ABCB1 block 0, Yeast cmpd fluor 100, Mdr1 pump inh 0, Cdr2 pump inh 91 and Cdr1 pump inh 1.

Source: PubChem (NMMLSC)
